# High-throughput results: PubChem BioAssay, several laboratories
# Mdm2 MdmX PPI = inhibitors of human Mdm2/MdmX interaction; SaOS-2 split-luciferase Mdm2/MdmX complementation, luminescence; AID 485346; O15151+Q00987; inhibition, % at 8 µM; 330,000 compounds, 3% hits;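 active = inhibition of at least 50% at 8 µM in the primary screen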
# Target sequence (O15151 whole entry, looked up): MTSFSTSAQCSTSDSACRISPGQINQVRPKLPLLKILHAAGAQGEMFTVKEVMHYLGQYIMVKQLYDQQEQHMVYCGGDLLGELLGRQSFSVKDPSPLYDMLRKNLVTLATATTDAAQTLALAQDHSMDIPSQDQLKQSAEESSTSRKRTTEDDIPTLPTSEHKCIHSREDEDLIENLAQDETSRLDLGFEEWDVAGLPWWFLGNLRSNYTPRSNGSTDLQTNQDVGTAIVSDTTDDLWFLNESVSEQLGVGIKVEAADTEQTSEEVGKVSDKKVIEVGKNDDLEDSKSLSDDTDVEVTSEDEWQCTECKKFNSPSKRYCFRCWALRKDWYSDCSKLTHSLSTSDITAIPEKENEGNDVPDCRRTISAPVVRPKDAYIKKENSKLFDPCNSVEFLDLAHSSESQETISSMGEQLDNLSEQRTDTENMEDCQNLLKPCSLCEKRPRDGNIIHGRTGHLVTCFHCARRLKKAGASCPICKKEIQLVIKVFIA
# Target sequence (Q00987 whole entry, looked up): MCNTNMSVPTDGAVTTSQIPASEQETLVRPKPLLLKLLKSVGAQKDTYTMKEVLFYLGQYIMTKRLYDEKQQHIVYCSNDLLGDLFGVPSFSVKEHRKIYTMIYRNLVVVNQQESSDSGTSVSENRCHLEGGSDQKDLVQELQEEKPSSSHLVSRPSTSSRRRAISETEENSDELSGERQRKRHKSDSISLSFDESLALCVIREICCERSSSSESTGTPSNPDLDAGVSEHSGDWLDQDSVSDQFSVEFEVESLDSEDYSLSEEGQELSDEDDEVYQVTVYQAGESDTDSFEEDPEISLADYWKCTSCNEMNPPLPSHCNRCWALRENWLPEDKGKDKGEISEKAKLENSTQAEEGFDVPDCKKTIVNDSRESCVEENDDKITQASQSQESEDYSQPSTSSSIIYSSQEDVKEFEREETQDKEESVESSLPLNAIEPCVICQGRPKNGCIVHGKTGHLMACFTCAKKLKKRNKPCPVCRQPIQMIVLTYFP
# CSC inhib = blocks cancer stem cells. cancer stem cell-like cells viability, luminescence. inhibition, % at 7.5 µM. 300,000 compounds, 1.1% hits; in the data active = inhibition above about 75%; tested in HMLE shEcad cells
# T cruzi repl = blocks replication of Trypanosoma cruzi; T. cruzi beta-gal in NIH3T3, luminescence, 90 h; inhibition, % (concentration not given with the values); 300,000 compounds, 1.4% hits; AID 1885;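 active = mean inhibition across valid replicates above about 55%, limit read from the data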;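 also: signal also drops with host cell toxicity which is not excluded here; 0% = plate median of DMSO wells and 100% = zero luminescence signal; higher percent means less beta-gal luminescence so fewer parasites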
#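 assay system = mouse NIH/3T3 fibroblasts infected with β-gal-expressing T. cruzi Tulahuen C4 | input = 5,000 NIH/3T3 host cells per well | buffer or medium = DMEM plus 2% FBS | timing = 3 h host attachment, then at least 90 h co-culture | measured by = GalScreen luminescence, 60 min | evaluation = luminescence reflecting intracellular parasite burden, expressed as percent inhibition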
# aSyn UTR inh = MLPCN primary screen, SNCA 5' untranslated region. alpha-synuclein 5'UTR reporter, inhibitor activity. inhibition, % (tested at 7.5 µM). 300,000 compounds, 0.82% hits. AID 1813; in the data active = inhibition above about 60%;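 also: H4 neuroglioblastoma cells stably carrying SNCA 5'UTR luciferase fusion; 0% = DMSO wells and 100% = positive control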
# SKKanGAS inh = inhibitors of SKKanGAS S. pyogenes growth in kanamycin (SK-promoter or general growth effect). BacTiter-Glo, 6 h. inhibition, % at 7.5 µM. 300,000 compounds, 1.3% hits. AID 1662;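 active = mean replicate score, as percent of positive control median, at least 50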;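 also: strain carries kanamycin resistance gene driven by streptokinase promoter and grows in 40 µg/ml kanamycin; loss of luminescence reflects streptokinase promoter inhibition or plain growth inhibition; 0% = median of DMSO wells and 100% = positive control at its reference dose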
# * = called active by the depositor; . = no result given. This is a sample that favours compounds with a hit; in the whole collection about 5.4% have one here.
SMILES,Mdm2 MdmX PPI,CSC inhib,T cruzi repl,aSyn UTR inh,SKKanGAS inh
CCOC(=O)c1c(NC(=O)CN2CCCCC2)sc(CN(C)C)c1-c1ccccc1,17,8,68*,3,-6
Cc1ccc(C2CC(=O)NC(SCC(N)=O)=C2C#N)s1 (centres undefined),-10,2,-1,-7,5
C[C@H]1CCC[C@@]2(O[C@H](CCO)C[C@H](O)[C@H]2O)O1,-22,.,1,-34,5
C=CCn1c(SCc2c(C)noc2C)nc2cc(C(=O)O)ccc2c1=O,22,51,10,0,8
CCN(C(=O)CSc1nnc2ccccn12)c1c(N)n(Cc2ccccc2)c(=O)[nH]c1=O,3,7,-1,-4,-6
O=C(Nc1ccc2c(c1)OCO2)c1ccc(COc2ccc3c(c2)CCC3)o1,-33,86*,12,-76,10
COc1ccc(CN2CCN(Cc3ccc(C)cc3)CC2)c(OC)c1,-4,16,57*,-1,3
CC(=O)N/C(=C\c1ccccc1)C(=O)Nc1ccccc1C,-2,-17,-4,11,3
Cc1ccccc1Nc1nc(NCc2ccco2)c2ccccc2n1,47,22,58*,-30,-3
CCC(C)(C)NC(=O)c1ccc(Sc2nncn2C)c([N+](=O)[O-])c1,8,-3,2,3,2
CC(/C=C/c1ccc(N(C)C)cc1)=N/N=C1/NC(=O)CC(C(=O)Nc2ccc(Cl)cc2)S1 (centres undefined),-13,37,-7,-45,95*
Cc1cc(C(=O)NNC(=O)c2c(-c3c(Cl)cccc3Cl)noc2C)no1,3,-7,3,7,-5
Cc1nnc(-c2cnn(C)c2N)n1CCCN1CCOCC1,0,0,-3,-24,-1
O=C(c1ccc(Cl)cc1)C1CCCN(Cc2cnn(-c3ccccc3)c2)C1 (centres undefined),3,5,61*,23,-1
Cc1cccc(C)c1Nc1nc2ccccc2o1,1,6,-7,8,-1
C#CCOCCOCCOCCNc1nc(N2CCN(C(=O)CCCCCCCCCCNC(=O)[C@@H](CCSC)n3cc(CCO)nn3)CC2)nc(N2CCN(C(=O)CCCCCCCCCCNC(=O)[C@H]([C@@H](C)CC)n3cc(CCCCN=C(N)N)nn3)CC2)n1,5,-18,.,.,.
COc1ccccc1CN1C[C@@H]2C[C@@H](c3ccc(C)c(C)c3)N3CCC[C@@]23C1=O,4,0,68*,-1,2
N=C1S/C(=C\c2ccco2)C(=O)N1c1nccs1,38,.,56*,9,81*
O=S(=O)(c1c(F)cccc1F)N1CCCC2CCCCC21 (centres undefined),-3,3,.,.,.
CCc1ccc(N2CC(C(=O)Nc3cccc(C(=O)NC4CC4)c3)CC2=O)cc1 (centres undefined),-20,3,.,.,.
CCc1nc2c(c(SC)nn2-c2ccccc2)c(N)c1C(=O)OC,-15,1,10,23,-15
CCCCNC(=O)c1cc2c(=O)n3cccc(C)c3nc2n(Cc2ccccc2)c1=N,39,.,60*,6,4
COc1ccc(-c2sc3cc4c(cc3c2C#Cc2cncn2C)OCO4)cc1,-9,67,.,.,.
Nc1ccccc1Sc1nc2ccccc2[nH]1,-24,.,52,-48,61*
Cc1cc(NC(=O)C(C)SCC(=O)OCC(=O)N(Cc2ccccc2)C(C)(C)C)no1 (centres undefined),8,-8,-9,5,-3
SMILES,Mdm2 MdmX PPI,CSC inhib,T cruzi repl,aSyn UTR inh,SKKanGAS inh
Fc1ccccc1N1CCN(C2CCCN(Cc3cccc(C(F)(F)F)c3)C2)CC1 (centres undefined),22,7,72*,-16,3
CC(C)(C)c1nc(SCC(=O)NNC(=O)c2ccccc2)c2ccccc2n1,19,-3,16,-1,8
COC(=O)c1ccc(COc2ccc(/C=N/NC(N)=S)cc2)o1,-4,5,55*,-15,-8
O=C(CSc1nc2ccccc2o1)N1N=C(c2cccs2)CC1c1ccc(F)cc1 (centres undefined),42,17,40,19,14
CSc1nsc2nc(=O)c(/C=C3\C=Nc4ccccc43)c(N)n12,-24,30,0,-49,50*
Cc1ccc(S(=O)(=O)N2CCCCC2CCNC(=O)C(=O)NCc2ccccc2)cc1 (centres undefined),18,63,19,-31,11
COc1ccc2c(c1OC)C(=O)N1c3ccccc3SC21 (centres undefined),-134,9,-12,-142,1
COc1ccc(-n2nnnc2S(=O)(=O)Cc2ccc(C(=O)O)cc2)cc1,40,51,-12,-5,4
COc1ccc(C(Nc2ccccn2)c2c(NC(=O)c3ccco3)sc(C)c2C)cc1 (centres undefined),33,19,63*,12,8
O=C(CN1CCN(S(=O)(=O)c2ccccc2)CC1)Nc1ccc(Cl)c([N+](=O)[O-])c1,14,7,27,-2,-1
COc1ccc(/C=C2\Sc3ccc(C(=O)NC4CC4)cc3N(C)C2=O)cc1OC,23,11,8,12,70*
CC1=CC[C@@]23CCCN2C(=O)CCC[C@H]3C1,-8,.,.,.,.
